# Measurements: ChEMBL document CHEMBL4513216, “Probing the Open Global Health Chemical Diversity Library for Multistage-Active Starting Points for Next-Generation Antimalarials” (ACS Infect Dis, 2020)
# Test: Toxicity liver stage against HepG2, at 10uM
# Assay type: cell-based
# Set-up: test concentration 10 uM, cell line HepG2-A16-CD81EGFP
# Conditions: human, HepG2-A16-CD81EGFP cells; read-out: INHIBITION
# In short: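 Uninfected HepG2-A16-CD81EGFP cells, 3 × 10^3 per well, 1536-well, plated on prespotted compound at 10 μM final, parasite-free screening media added to match infected plates; puromycin 10 μM positive, DMSO 0.5% negative; run in parallel with 48 h PbLuc assay at 37 °C, 5% CO2; viability by CellTiter-Glo luminescence, normalized to controls.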
row,Compound,cytotoxicity at 10 µM
1,CCN(CC(=O)NC(C)C)S(=O)(=O)N1CCCCCC1,2.37%
2,CCN(CC)C[C@H]1CN2CC[C@H]1C[C@@H]2CNC(=O)Nc1ccsc1,-17.8%
3,CC(C)NC(=O)NC[C@H]1OC[C@@H](NCc2cccs2)[C@@H]1O,-1.48%
4,O=C(NC[C@H]1OC[C@@H](NCc2ccccc2F)[C@@H]1O)Nc1ccccc1,-7.3%
5,Cc1ccccc1CSc1ncccc1C(=O)N(C)C,-7.24%
6,COc1ccc(C(=O)N(CCO)Cc2ccccc2)c(OC)n1,3.33%
7,O=C(c1cccnc1SCc1ccccc1)N1CCOCC1,4.74%
8,O=C(N[C@H]1CCCC[C@@H]1O)c1cccc(-c2nc3ccccc3[nH]2)c1,-3.65%
9,COCC(=O)N1CCC(=O)N(C2CCCC2)Cc2cc(F)ccc21,-3.3%
10,O=S(=O)(c1ccc(Cl)cc1)N1C[C@@H]2CCN[C@@H]2C1,-1.89%
11,CC(C)NC(=O)[C@H]1CCS(=O)(=O)[C@@H]2CN(c3ncc(F)cn3)C[C@H]12,-136%
12,CC(C)N(C)C(=O)C1=NOC2(CCN(C(=O)c3ccnnc3)C2)C1 (stereo not given),-119%
13,Cc1noc([C@@H]2C[C@H]3OCC[C@H]3N(S(=O)(=O)N(C)C)C2)n1,-122%
14,Cc1nc(CN2CCO[C@H]3CN(C(=O)Cc4cccs4)C[C@H]32)cs1,-124%
15,Cc1nc(C(=O)N2C[C@@H]3COC[C@]3(COCc3cccnc3)C2)cs1,-1.92%
16,COc1cc2[nH]c(C(=O)O)cc2c(OC)c1C,-1.51%
17,Cc1ccc(CN(C)CC2(O)CCCN(C)C2)o1 (stereo not given),-8.08%
18,CCn1nc(C)c2nc(C(C)C)nc(NCCCn3ccnc3)c21,10.8%
19,CCn1cc(Br)c(C(=O)NCc2cnn(C)c2)n1,-11.9%
20,Nc1nc(N)c2c(n1)OC1(CCN(C(=O)CC3CCNCC3)CC1)C2,5.41%
21,CN(C)c1cc(C2CCCN2C(=O)c2noc3c2CCCC3)ccn1 (stereo not given),9.13%
22,Cc1ccc(C(=O)N2CCOC(c3ncc(CN(C)C)[nH]3)C2)cc1F (stereo not given),0.388%

row,Compound,cytotoxicity at 10 µM
1,CCN1C(=O)CC[C@@H]2N(C(=O)CCn3nccc3C)CCCC[C@@]21C,-3.41%
2,CNc1cc(C)nc(C2COCCN2CCOc2ccc(F)cc2)n1 (stereo not given),3.18%
3,O=C(C1CCC1)N1CCC(c2ncc3c(n2)CCNC3)CC1,-25.1%
4,Cc1ccc(-n2c(SCC(=O)O)nnc2-c2ccccc2)cc1,-19.3%
5,CN1CC(=O)N(C2CCNCC2)Cc2c(NC3CCC3)ncnc21,3.9%
6,Cc1ccc(NC(=O)N2CCC(CO)(Nc3ccccc3)CC2)cc1,-0.405%
7,O=C(CN1CCCCCC1=O)NC1CCc2nccn2C1 (stereo not given),2.8%
8,Fc1cccc(C(NCc2ncc[nH]2)c2ccccn2)c1 (stereo not given),3.95%
9,C[C@H](O)c1cnn(-c2ccccc2)c1,0.503%
10,COC(C)c1noc(CN(C)c2nccnc2C#N)n1 (stereo not given),0.462%
11,COCCCn1ccc(NC2CCOCC2)n1,3.31%
12,Cn1ccc2c(C(=O)NCC3(C(N)=O)CCOCC3)cccc21,-1.21%
13,CC(=O)N(C)CC(=O)NC1(c2ccc(Br)cc2)CC1,-10.7%
14,CS(=O)(=O)Nc1cccc(CNC(=O)c2cccs2)c1,3.86%
15,CCCc1cc(C(=O)NCCN2C(=O)c3ccccc3C2=O)[nH]n1,2.29%
16,c1ccc(Cc2noc(CN3CCCC3C3CCCCC3)n2)cc1 (stereo not given),11.9%
17,O=C(CNc1cccc2c1CCCC2)Nc1ccccc1Br,11.4%
18,Cc1nn(C)c(N(C)C)c1CNCc1cccc(Cn2cccn2)c1,1.88%
19,Cc1cc(CN2CCc3nn(C)c(=O)cc3C2)no1,-9.01%
20,CCN(CC(=O)NC(C)C)S(=O)(=O)N1CCCC(C)C1 (stereo not given),2.77%
21,CC(=O)c1c(F)cccc1N1CCC(C(N)=O)CC1,6.75%
22,Cc1nc(CC(=O)N2CCN(Cc3ccc(C#N)cc3)CC2)cs1,1.91%

row,Compound,cytotoxicity at 10 µM
1,Cc1noc(CCCC(=O)N(CCC(=O)O)Cc2ccc(F)c(F)c2)n1,-11.3%
2,CC1CCN(S(=O)(=O)NC2CCCCNC2=O)CC1 (stereo not given),14%
3,CCc1sc(C(=O)Nc2cnn(CC(=O)NC3CC3)c2)cc1C,-2.17%
4,N#Cc1ccnc(N2CCN(C(=O)c3ccc4c(c3)CCO4)CC2)c1,-5.75%
5,Cc1ccccc1CS(=O)(=O)CC(=O)N(C)Cc1cccc(F)c1,4.8%
6,CC(C)(C)OC(=O)N1CSC[C@@H]1C(=O)NCc1cccc(C#N)c1,-5.88%
7,CC(C)OCCC(=O)Nc1ncn(CC(=O)N2CCCCCC2)n1,-1.61%
8,CC(=O)N1CCN(C(=O)NCCCN(C)S(C)(=O)=O)CC1,-7.33%
9,Cc1cc(C(=O)N2CCCC2)ccc1NCCO,-3.87%
10,Cc1oc(C(=O)O)cc1S(=O)(=O)Nc1ccc(Cl)c(Cl)c1,-0.532%
11,Cc1ccc(C)c(Sc2nccn(C)c2=O)c1,6.43%
12,C=C(C)CNC(C)c1ccc(S(C)(=O)=O)c(F)c1 (stereo not given),0.563%
13,Cn1cc(CN2CCN(Cc3nccn3C)CC2)cn1,15.5%
14,CC(CNC(=O)N1CCN(CC(F)F)CC1)Cc1cccs1 (stereo not given),-4.92%
15,O=C(NCCNS(=O)(=O)c1ccc2c(c1)CCCC2)c1ccoc1,0.743%
16,CC(NCc1ccncc1)c1cc(F)ccc1N1CCN(C)CC1 (stereo not given),-2.98%
17,CSCC(C)(O)CNC(=O)c1ccc(Br)cc1C (stereo not given),1.57%
18,Cn1cc(Br)c(=O)c(NS(=O)(=O)c2ccc(F)cc2)c1,-8.87%
19,COCCN(Cc1ccc(F)cc1Cl)C(=O)c1cccc[n+]1[O-],8.81%
20,CC(CN1CCOCC1)NC(=O)N(C)Cc1ccc(Cl)s1 (stereo not given),7.21%
21,CC(C)Oc1ncc(C(=O)N2CCC(NC(=O)C3CC3)CC2)cc1Cl,-20.8%
22,Cc1ccc(N2CCCN(C(=O)c3cc(Cl)c[nH]3)CC2)nn1,-9.12%

row,Compound,cytotoxicity at 10 µM
1,Cc1nc(C)n(CC2CN(CC(=O)Nc3cccnc3)CCO2)n1 (stereo not given),-12%
2,Cc1cn(CC(=O)N(C)Cc2cccc3ncccc23)c(=O)[nH]c1=O,14.2%
3,Cc1cccnc1CN1CCN(c2noc(-c3ccccc3)n2)CC1,8.09%
4,COCc1cc(CNCc2c(C)n(CC(N)=O)c3ccccc23)n[nH]1,-0.31%
5,COCc1cn(C2CCN(C(=O)c3ccc(F)c(C)c3)CC2)nn1,-0.723%
6,CCNC(=O)[C@@H]1C[C@H](N)CN1C(=O)C1(c2ccc(OC)cc2)CCCC1,5.67%
7,Cc1ccoc1C(=O)N1CCC(n2cc(-c3ccsc3)nn2)CC1,5.02%
8,c1cncc(C[C@@H]2CC[C@H](CN3CCCOCC3)O2)c1,2.13%
9,COc1ccc(-n2c(CCC(=O)O)nc3ccccc32)cc1CO,-0.334%
10,COCc1noc(CCNC(=O)c2ccc(C3CCCO3)s2)n1 (stereo not given),3.19%
11,CN1CCN(Cc2cnc(S(=O)(=O)CC3CC3)n2CC2CCCO2)CC1 (stereo not given),-2.87%
12,COc1ccccc1-n1cc(C(=O)NCCCn2ccnn2)cn1,-6.01%
13,Cc1c(C)c(C)c2[nH]c(-c3cn(C4CCNCC4)nn3)nc2c1C,-0.966%
14,O=C(c1ccc(=O)[nH]c1)N1CCCC2(C=Cc3ccccc3O2)CC1 (stereo not given),12.5%
15,Cc1cccc(CN(C(=O)CS(C)(=O)=O)C(C)C)c1,1.68%
16,CCCN1CC2(CCN(c3ccc(C(C)=O)cn3)CC2)CC1C(=O)O (stereo not given),-0.909%
17,CCC/C=C/c1ccc(CN2CCN(C)CC2)cn1,-8.61%
18,COC(=O)CCC(=O)NCc1cccnc1N1CCc2ccccc2C1,-8.09%
19,COc1cccc2c1OCC(CNC(=O)Cc1c(C)nc(N)nc1C)C2 (stereo not given),-140%
20,NC(=O)c1ccc(OCCCN2C[C@H](C3CC3)[C@@H](N)C2)cc1,-0.517%
21,CCN1CC(C(=O)N2CCC(Oc3ccccc3Cl)CC2)CC1=O (stereo not given),-22.4%
22,CN(CCc1ccccc1)Cc1cc(C(=O)N2CCN(C)C(=O)C2)no1,-11.6%

row,Compound,cytotoxicity at 10 µM
1,CC(NC(=O)CSCC#N)c1ccc(F)cc1 (stereo not given),-2.51%
2,CN(C)c1ccc(C(=O)N2CCCC2c2cnn(C)c2)cn1 (stereo not given),-1.83%
3,O=C(O)c1cc(S(=O)(=O)Nc2ccc(F)cc2F)cc2c1OCCO2,-1.2%
4,Cc1nccn1C1CCCN(C(=O)c2sccc2-n2cnnn2)C1 (stereo not given),-12.2%
5,Cn1cc(CN2CCCN(C(=O)c3ccccn3)CC2)cn1,-0.514%
6,Cc1cc(C(=O)NCCN2CCCC(C)C2)nn1C (stereo not given),-2.79%
7,CC(C)c1nc(C2CCCN2CCc2ccncc2)no1 (stereo not given),-10.8%
8,O=C(CN1CCCCC1Cn1cncn1)NCCC1=CCCCC1 (stereo not given),-7.59%
9,O=C(NCCCNc1ccccc1)c1scnc1Cl,1.83%
10,Cc1cnn(CC(C)NCc2csc(-c3ccco3)n2)c1 (stereo not given),3.44%
11,COCCN1CCN(Cc2c(C3CCNCC3)[nH]c3ncccc23)CC1,-23.2%
12,Cc1nn(C)c(Cl)c1CNCc1cccnc1N1CCCCC1,-145%
13,O=C(NCc1ccccn1)[C@]12COC[C@H]1CN(Cc1ccccc1F)C2,6.81%
14,CN(C)C[C@H]1C[C@@H]2CN(Cc3ccco3)C[C@@H]2O1,-1.66%
15,FC1(F)CCN(Cc2ccncc2)CC12CCN(c1cnccn1)C2 (stereo not given),3.19%
16,CCOCC(=O)N1CCC2(CC1)COC(COCc1ccccn1)C2 (stereo not given),-127%
17,O=C(C1CC1)N1CCC2(CCN(Cc3cccc(F)c3)CC2)CC1,-4.07%
18,O=C(C[C@@H]1COC[C@H]2CN(Cc3ccc(F)cc3)C[C@@H]12)N1CCCCO1,-2.26%
19,Cc1nc(COCc2cnc3n2CCN(C2CCC2)C3C)cs1 (stereo not given),-3.82%
20,CC(C)N(C)Cc1cnc2n1CCN(C(=O)Cc1ccsc1)C2,-118%
21,COc1cccc(C=CCCN2CCCN(C(C)=O)CC2)c1,6.67%
22,O=C1OCCN1CC(=O)N1C[C@@H]2CC[C@H]1CN(C(=O)c1ccccc1)C2,5.46%
